Screening data as filed in PubChem BioAssay.
CHO-K1 Ca antag: nonselective inhibitor or artifact in parental CHO-K1 cells; ATP-induced calcium, Fluo-8 fluorescence; hit rate 0.6% among 360,000; inhibition, % at 3 µM; AID 602250;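 active means inhibition above a per-plate cutoff, the plate's mean sample inhibition plus 3 SD, cut at about 24% in these data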
CHO parental Ca: ATP-evoked calcium signal inhibitors, parental CHO, primary screen, counter-screen for OX1R antagonist project, cell-based, fluorescence, Fluo-8 calcium dye; parental CHO-K1, ATP-induced calcium, Fluo-8 fluorescence; inhibition, % at 5.6 µM; hit rate 0.63% among 330,000;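 active means inhibition above that plate's mean sample inhibition plus 3 SD, cut at about 26% in these data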
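Measured by: calcium-sensitive Fluo-8 fluorescence / Test system: CHO parental line / Controls: ATP-challenged DMSO wells low, unchallenged DMSO wells high / Measure: % inhibition / Compound: single nominal dose of 5.6 µM per compound / Replicates: single well per compound, no replicates / Reagent: ATP as calcium-mobilizing challenge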
CHO-K1 Ca PAM: nonselective calcium activators in parental CHO-K1 cells, primary screen, counter-screen for M1 PAM project, cell-based, Fluo-8 calcium fluorescence, full deck, 1536-well; ATP EC20; 0% at ATP EC20, 100% at ATP max; activation, % at 3 µM; hit rate 0.02% among 360,000; AID 602247, 2012;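 active means activation above the run cutoff, the mean activation of all test compounds plus 3 SD, cut at about 40% in these data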;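 further: peak over basal fluorescence ratio in a 140 s read after ATP addition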
OX1R antag-1: OX1R (HCRTR1) antagonists, primary screen, fluorescence, CHO/OX1R cells, Fluo-8 calcium, orexin A. Orexin/Hypocretin receptor type 1 (Homo sapiens), O43613. Fluo-8 calcium fluorescence. inhibition, % at 5 µM. hit rate 0.43% among 330,000. AID 434989, 2010;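 active means inhibition above its plate's threshold, mean inhibition of all tested compounds on the plate plus 3 SD, cut at about 37% in these data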
Target sequence (O43613 whole entry, looked up): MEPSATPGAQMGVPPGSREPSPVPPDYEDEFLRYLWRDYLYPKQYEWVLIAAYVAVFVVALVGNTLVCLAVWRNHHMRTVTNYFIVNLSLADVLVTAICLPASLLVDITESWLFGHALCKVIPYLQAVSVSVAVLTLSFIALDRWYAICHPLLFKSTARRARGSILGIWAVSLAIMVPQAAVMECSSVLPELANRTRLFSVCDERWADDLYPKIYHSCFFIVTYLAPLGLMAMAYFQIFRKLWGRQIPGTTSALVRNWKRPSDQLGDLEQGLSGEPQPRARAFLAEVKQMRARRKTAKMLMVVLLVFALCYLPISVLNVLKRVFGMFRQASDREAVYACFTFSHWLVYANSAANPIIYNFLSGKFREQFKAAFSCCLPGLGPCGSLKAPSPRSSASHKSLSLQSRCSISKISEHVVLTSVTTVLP
CHO-K1 Ca ag: counter-screen for M1 agonists: effect in parental CHO-K1 cells; AID 602248, 2012; Fluo-8 calcium fluorescence; scaled to maximal ATP response, vehicle zero; hit rate 0.48% among 360,000; activation, % at 3 µM; in the data active means activation above about 15%;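 further: untransfected CHO-K1 host cells lacking M1 receptor as counterscreen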
OX1R antag-2: antagonists of human orexin 1 receptor (OX1R). Orexin/Hypocretin receptor type 1 (Homo sapiens), O43613. OX1R-expressing cells, FRET antagonist read-out. inhibition, % at 6.6 µM. hit rate 1.8% among 330,000; in the data active means inhibition mostly above about 38%, no sharp cut-off; inactive means mostly below about 40%
Hits are given with their value. Most compounds without a hit are left out; they make up all but 2.9% or so of the library.

How did CCOC(=O)c1ccc(S(=O)(=O)N2CC(=O)Nc3ccccc32)cc1 do in these assays?
CHO-K1 Ca antag: inactive; CHO parental Ca: inactive; CHO-K1 Ca PAM: inactive; OX1R antag-1: inactive; CHO-K1 Ca ag: inactive; OX1R antag-2: inactive

How did CC(=O)c1ccc(N2CCN(S(=O)(=O)c3ccc4c(c3)CC(C)N4C(C)=O)CC2)cc1 (centres undefined) do in these assays?
CHO-K1 Ca antag: inactive; CHO parental Ca: inactive; CHO-K1 Ca PAM: inactive; OX1R antag-1: 42; CHO-K1 Ca ag: inactive; OX1R antag-2: inactive

What do the screens show for `Cc1ccc2c(C)c(C(=O)Nc3ccc(S(N)(=O)=O)cc3)oc2c1C`?
CHO-K1 Ca antag: inactive; CHO parental Ca: inactive; CHO-K1 Ca PAM: inactive; OX1R antag-1: inactive; CHO-K1 Ca ag: inactive; OX1R antag-2: inactive

What do the screens show for `CC(=O)N1CCN(c2ccc(Oc3ccc([N+](=O)[O-])c(C(F)(F)F)c3)cc2)CC1`?
CHO-K1 Ca antag: inactive; CHO parental Ca: 44; CHO-K1 Ca PAM: inactive; OX1R antag-1: inactive; CHO-K1 Ca ag: inactive; OX1R antag-2: inactive

What do the screens show for `CC(=O)Nc1ncc(Cc2cc(Cl)ccc2Cl)s1`?
CHO-K1 Ca antag: inactive; CHO parental Ca: inactive; CHO-K1 Ca PAM: inactive; OX1R antag-1: inactive; CHO-K1 Ca ag: inactive; OX1R antag-2: 70

What do the screens show for `COc1c(C)cc(C(=O)C2CCCN(C(=O)c3ccoc3)C2)cc1C` (centres undefined)?
CHO-K1 Ca antag: inactive; CHO parental Ca: inactive; CHO-K1 Ca PAM: inactive; OX1R antag-1: inactive; CHO-K1 Ca ag: inactive; OX1R antag-2: 51

Results for O=c1ccn(C2CCCCC2)c(=O)[nH]1 ?
CHO-K1 Ca antag: inactive; CHO-K1 Ca PAM: inactive; CHO-K1 Ca ag: inactive

How did Cn1c(C(=O)NCC2CCCO2)cc2c(=O)n3ccccc3nc21 (centres undefined) do in these assays?
CHO-K1 Ca antag: inactive; CHO parental Ca: inactive; CHO-K1 Ca PAM: inactive; OX1R antag-1: inactive; CHO-K1 Ca ag: inactive; OX1R antag-2: inactive

What do the screens show for `NC(=O)C(CC(=O)O)NC(=O)[C@@H]1CCOc2c(I)cc([N+](=O)[O-])cc2C(=O)N[C@@H](CCC(=O)O)C(=O)N[C@@H](CO)C(=O)N1` (some centres undefined)?
CHO parental Ca: inactive; OX1R antag-1: inactive; OX1R antag-2: 70.4

How did CCOC(=O)C1CCCN(S(=O)(=O)c2cc(C(=O)OC)n(C)c2)C1 (centres undefined) do in these assays?
CHO-K1 Ca antag: inactive; CHO parental Ca: 26; CHO-K1 Ca PAM: inactive; OX1R antag-1: inactive; CHO-K1 Ca ag: inactive; OX1R antag-2: inactive

Results for CCN(CC(=O)Nc1c(F)cccc1F)C(=O)CNC(=O)c1ccc(Br)o1 ?
CHO-K1 Ca antag: inactive; CHO parental Ca: inactive; CHO-K1 Ca PAM: inactive; OX1R antag-1: inactive; CHO-K1 Ca ag: inactive; OX1R antag-2: 60

Results for O=c1cc(-c2c(O)c3ccccc3n(Cc3ccccc3)c2=O)[nH][nH]1 ?
CHO-K1 Ca antag: inactive; CHO parental Ca: inactive; CHO-K1 Ca PAM: inactive; OX1R antag-1: inactive; CHO-K1 Ca ag: 17; OX1R antag-2: inactive

How did CN1CCN(C2CN(Cc3cn(Cc4cccc(C(F)(F)F)c4)nn3)S(=O)(=O)C2)CC1 (centres undefined) do in these assays?
CHO-K1 Ca antag: inactive; CHO-K1 Ca PAM: inactive; CHO-K1 Ca ag: inactive

How did COc1cccc(CNC(=O)CSc2ccc(-c3cccs3)nn2)c1 do in these assays?
CHO-K1 Ca antag: inactive; CHO parental Ca: inactive; CHO-K1 Ca PAM: inactive; OX1R antag-1: inactive; CHO-K1 Ca ag: inactive; OX1R antag-2: 58

How did C=CCc1cccc(/C=N/NC(=O)c2ccccc2OC)c1O do in these assays?
CHO-K1 Ca antag: inactive; CHO parental Ca: inactive; CHO-K1 Ca PAM: inactive; OX1R antag-1: inactive; CHO-K1 Ca ag: inactive; OX1R antag-2: inactive

How did CCOc1ccccc1NC(=O)CN(c1ccc(Cl)cc1)S(C)(=O)=O do in these assays?
CHO-K1 Ca antag: inactive; CHO parental Ca: inactive; CHO-K1 Ca PAM: inactive; OX1R antag-1: inactive; CHO-K1 Ca ag: inactive; OX1R antag-2: inactive

How did COc1ccccc1OCC(=O)NNC(=O)C1CCN(c2ncnc3sc(C)c(C)c23)CC1 do in these assays?
CHO-K1 Ca antag: inactive; CHO parental Ca: inactive; CHO-K1 Ca PAM: inactive; OX1R antag-1: inactive; CHO-K1 Ca ag: inactive; OX1R antag-2: inactive

What do the screens show for `CC(Sc1nnc(C2CC2)n1C1CC1)C(=O)NC1(C#N)CCCCC1` (centres undefined)?
CHO-K1 Ca antag: inactive; CHO parental Ca: inactive; CHO-K1 Ca PAM: inactive; OX1R antag-1: inactive; CHO-K1 Ca ag: inactive; OX1R antag-2: inactive

How did COc1ccc(SC[C@H](CC(C)C)N2CCN(CCc3ccccc3)CCC2=O)cc1 do in these assays?
CHO-K1 Ca antag: inactive; CHO parental Ca: inactive; CHO-K1 Ca PAM: inactive; OX1R antag-1: inactive; CHO-K1 Ca ag: inactive; OX1R antag-2: inactive

What do the screens show for `O=C(NCCCN1CCCC1)c1ccc2c(c1)N(Cc1ccccc1)CCS2`?
CHO-K1 Ca antag: inactive; CHO parental Ca: inactive; CHO-K1 Ca PAM: inactive; OX1R antag-1: inactive; CHO-K1 Ca ag: inactive; OX1R antag-2: inactive

What do the screens show for `CCOc1ccccc1O[C@H](c1ccccc1)[C@H]1CNCCO1`?
CHO-K1 Ca antag: inactive; CHO parental Ca: inactive; CHO-K1 Ca PAM: inactive; OX1R antag-1: inactive; CHO-K1 Ca ag: inactive; OX1R antag-2: inactive

How did Cc1ccc(NC(=O)c2c(C(F)(F)F)nn(C)c2SCc2cccc(C(F)(F)F)c2)cc1C do in these assays?
CHO-K1 Ca antag: inactive; CHO parental Ca: 67; CHO-K1 Ca PAM: inactive; OX1R antag-1: inactive; CHO-K1 Ca ag: inactive; OX1R antag-2: inactive

What do the screens show for `O=C(c1ccc2c(c1)OCO2)N1CCN(CCN2C(=O)c3cccc4cccc(c34)C2=O)CC1`?
CHO-K1 Ca antag: inactive; CHO-K1 Ca PAM: inactive; CHO-K1 Ca ag: inactive

What do the screens show for `O=C(O)C1CCN(S(=O)(=O)c2cccc3nsnc23)CC1`?
CHO-K1 Ca antag: inactive; CHO parental Ca: inactive; CHO-K1 Ca PAM: inactive; OX1R antag-1: inactive; CHO-K1 Ca ag: inactive; OX1R antag-2: inactive

What do the screens show for `O=C(Nc1ccc(S(=O)(=O)N2CCCC2)cc1)c1ccc(CN2CCc3ccccc3C2)cc1`?
CHO-K1 Ca antag: inactive; CHO parental Ca: 38; CHO-K1 Ca PAM: inactive; OX1R antag-1: 49; CHO-K1 Ca ag: inactive; OX1R antag-2: inactive

What do the screens show for `Cc1sc2ncnc(NCC(c3ccccc3)N(C)C)c2c1C` (centres undefined)?
CHO-K1 Ca antag: inactive; CHO parental Ca: inactive; CHO-K1 Ca PAM: inactive; OX1R antag-1: inactive; CHO-K1 Ca ag: inactive; OX1R antag-2: inactive

What do the screens show for `Cc1ccc(S(=O)(=O)N(CC(=O)NCC2CCCO2)Cc2cccc(C)c2)cc1` (centres undefined)?
CHO-K1 Ca antag: inactive; CHO parental Ca: inactive; CHO-K1 Ca PAM: inactive; OX1R antag-1: inactive; CHO-K1 Ca ag: inactive; OX1R antag-2: inactive
